Source: PubChem (several laboratories)
Rows were chosen to be rich in hits. Some 3.8% of all compounds tested hit in one or more screens of this group.
NS3 helicase inh = inhibitors of HCV NS3 helicase, primary screen, biochemical, Cy5 molecular beacon fluorescence; Hepatitis C virus NS3 helicase; NS3 helicase DNA unwinding; inhibition, % at 10.9 µM; 290,000 compounds, 0.56% hits; AID 1800, 2009;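 active = inhibition above the mean of all tested compounds plus 3 SD, set per campaign, cut at about 35% in these data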;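 note: 0% = DMSO wells and 100% = thioflavine S control wells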
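System: HCV NS3 helicase fragment; control set: DMSO and thioflavine S; technique: Cy5 fluorescence at 0 and 60 min, beacon hairpin quenching; reagent: beacon DNA duplex substrate plus ATP; replicates: singlicate; schedule: 1 h reaction at 25 °C, ATP-initiated; medium: MOPS buffer pH 6.5 with MgCl2, DTT, Tween20, BSA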
HSP90 refold inh = HSP90 inhibitors, primary screen, cell lysate, luminescence. Rabbit reticulocyte lysate, luciferase refolding luminescence, 3 h. inhibition, % at 5.6 µM. 290,000 compounds, 0.91% hits. AID 1789, 2009;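 active = inhibition above the screen-wide mean plus 3 SD, computed separately per campaign, cut at about 16% in these data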;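 note: 0% = DMSO wells and 100% = 60 µM geldanamycin wells; inhibitors lower the luminescence because luciferase stays unfolded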
HSF1 inh = HSF1 inhibitors in luciferase reporter cells, primary screen, cell-based, NIH3T3, luminescence; activity change, negative = inhibition, % at 7.5 µM (by protocol); 300,000 compounds, 0.77% hits; NIH3T3-HGL HSE-luciferase, MG132-induced, luminescence 8 h; active compounds read low;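 active = more than half of replicate wells show activity change below -50%, luminescence cut by over half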;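 note: luciferase reports HSF-1 transcriptional activity via heat shock element; 0% = median of DMSO wells and -100% = zero luminescence signal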
Hep lipid drop = inhibitors of hepatocyte lipid droplet formation, primary screen, imaging, high-throughput imaging, BODIPY stain. AML12 mouse hepatocytes, oleate lipid droplets. inhibition, % at 6.5 µM. 240,000 compounds, 0.4% hits. AID 1656, 2009;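 active = lipid droplet intensity inhibited by at least 50%, with more than 500 cells counted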
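Assay system: AML12 mouse liver cells | Compound dosing: One dose, 6.5 µM compound | Read-out basis: Droplet intensity reduction, % inhibition | Measured by: Fluorescence imaging, 20x objective, two fields per well | Schedule: Overnight treatment with compound plus oleate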
HSF1 activator = HSF-1 activators, primary screen, NIH3T3-HGL cells, MG132 stress, luminescence, single point; NIH3T3-HGL HSF-1 luciferase reporter, 8 h; 100% = twice DMSO control signal; activation, % at 9 µM; 300,000 compounds, 1.7% hits;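 active = mean replicate activation of at least 50% with a set share of replicates each reaching 50%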;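 note: 0% = median of the neutral control wells and 100% = twice that signal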
Hep lipid conf = hepatocyte lipid droplet accumulation inhibitors, confirmation, imaging, AML12 mouse hepatocytes, single concentration, high-content; shares compounds with Hep lipid drop; inhibition, % at 5.2 µM; BODIPY lipid droplet imaging; droplets induced with 100 µM oleic acid; 870 compounds, 65% hits;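 active = inhibition of lipid droplet metric at least 50%, with more than 300 cells in each of four replicates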;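 note: plate controls were DMSO with oleic acid for no effect and 5 µM Triacsin-C for full effect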
AML12 tox img = AML12 hepatocyte cytotoxicity, counter-screen for hepatic lipid droplet formation project, imaging, DAPI nuclear morphology imaging. shares compounds with Hep lipid drop. 870 compounds, 3% hits. AML12 mouse hepatocytes; active compounds read high; cells fed 100 µM oleate overnight. AID 463200, 2010. z-score at 5 µM; in the data active = z-score above about 6.3;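 note: compound exposure lasted overnight at 37 °C before fixation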
AML12 tox conf = AML12 hepatocyte cytotoxicity, confirmation, cytotoxicity control for hepatic lipid droplet formation project, cell-based, single concentration; AML12 mouse hepatocyte viability, ATP luminescence; cells loaded with 100 µM oleic acid; cytotoxicity, % at 50 µM; shares compounds with Hep lipid drop; 530 tested, under 10 active;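 active = cytotoxicity above 50% in each of four replicates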;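 note: compound exposure lasted overnight at 37 °C before the ATP read; 0% = DMSO-treated cells and 100% = wells with no cells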
* = called active by the depositor; ? = inconclusive; nt = not tested or not shown.

SMILES | NS3 helicase inh | HSP90 refold inh | HSF1 inh | Hep lipid drop | HSF1 activator | Hep lipid conf | AML12 tox img | AML12 tox conf
CCOc1ncccc1C(=O)NCCCSc1ccccc1 | 0 | -5 | 0 | -55 | -7 | nt | nt | nt
CC(C)Oc1ccc(C(=O)OC(C)C(=O)NC2CCCCC2C)cc1 (centres undefined) | 20 | 6 | 1 | 52* | 5 | 102* | 0.7 | 12
CCOc1cc2c(cc1OCC)C(c1ccc(OC)cc1)N(c1ccccc1)C(=O)C2 (centres undefined) | -1 | 2 | -85* | 51* | -90 | 60* | -1 | 2
C/C(=N\NC(=O)c1ccccn1)c1ccc(Cl)cc1 | 1 | 12 | 24 | 1 | 34 | nt | nt | nt
CCCCOc1ccccc1C(=O)N(Cc1ccc(C)o1)C1CCS(=O)(=O)C1 (centres undefined) | -2 | -4 | 0 | 64* | 4 | 97* | 0.93 | 10
FC(F)(F)c1ccc(Cl)c(NC(=S)N/N=C/c2ccccc2C(F)(F)F)c1 | -2 | 1 | -3 | 52* | 3 | 104* | 0.61 | 1
CCOc1cc2c(cc1OCC)C(c1ccccc1)N(c1ccccc1)C(=O)C2 (centres undefined) | -5 | -6 | -3 | 89* | -7 | 107* | -0.33 | 3
CCCCC(=O)Nc1nc(C)c(-c2csc(Nc3ccccc3OC)n2)s1 | -8 | 3 | 3 | nt | -3 | nt | nt | nt
CCc1cccc(NC(=O)CCCn2nc(CC)n3c(cc4occc43)c2=O)c1 | 17 | -6 | -1 | 53* | 0 | 94* | -0.16 | 3
Cc1ccc(NC(=O)CCCc2c[nH]c3ccccc23)nc1 | 8 | 2 | -1 | 83* | -7 | -3 | 0.54 | nt
CC(=O)Nc1ccc(S(=O)(=O)NCc2ccc(C(=O)NCc3ccc(Cl)cc3)cc2)cc1 | -2 | 5 | -1 | 10 | -6 | nt | nt | nt
COc1ccccc1OCC(=O)Nc1ccc(Cl)cc1 | -3 | -1 | 18 | -5 | 10 | nt | nt | nt
CN(C)CCOC1c2ccccc2CCc2ccc3ccccc3c21 (centres undefined) | nt | nt | -20 | nt | -31 | nt | nt | nt
O=c1[nH]c(/C=C/c2ccc3c(c2)OCO3)c([N+](=O)[O-])c(=O)[nH]1 | -3 | -1 | -4 | -18 | -6 | nt | nt | nt
CCOc1nc(-c2ccncc2)nc2ccccc12 | -6 | 1 | 1 | 53* | 27 | 32 | -0.32 | nt
CCC(C)c1ccccc1NC(=O)c1cc2cccc([N+](=O)[O-])c2[nH]1 (centres undefined) | 2 | 3 | -2 | -12 | 15 | nt | nt | nt
O=C(NCCCN1CCOCC1)C(=O)N/N=C/c1ccc2c(c1)OCO2 | 7 | 1 | -7 | 11 | -2 | nt | nt | nt
O=C(CCNC(=O)c1ccc(Br)cc1)Nc1ncccc1O | -4 | -2 | 2 | 24 | -7 | nt | nt | nt
CC(C)C[C@H]1C(=O)N2CCC[C@H]2[C@]2(O)O[C@](NC(=O)[C@@H]3C=C4c5cccc6[nH]c(Br)c(c56)CC4N(C)C3)(C(C)C)C(=O)N12 (some centres undefined) | -4 | 6 | 9 | 54* | 27 | 39 | -1.6 | 2
Cc1ccc(CNC(=S)NCc2ccncc2)cc1 | 2 | 4 | nt | 19 | nt | nt | nt | nt
CCCN(CCC)c1ccc(CC(=O)NC(C)Cc2ccccc2)cc1 (centres undefined) | -14 | -3 | 1 | 101* | -1 | 109* | -0.95 | 3
N#Cc1c(SCc2ccc(Cl)cc2)sc(C(=O)c2ccccc2)c1N | 3 | -4 | 1 | nt | 3 | nt | nt | nt
CCCOc1ccc(C2=NNC(c3cccs3)=Nc3ccc(OC)cc32)cc1 | 3 | 0 | 12 | 52* | 12 | 50 | 0.17 | nt
CCCCCCn1c(N2CCN(c3ccccc3)CC2)nc2c1c(=O)[nH]c(=O)n2C | 4 | 0 | 11 | 58* | 19 | 93* | -1.2 | -11
COc1cccc(N2CCN(CC(=O)Nc3nnc(-c4ccccc4)s3)CC2)c1 | -8 | 3 | 5 | 59* | -7 | 95* | 0.5 | 15
SMILES | NS3 helicase inh | HSP90 refold inh | HSF1 inh | Hep lipid drop | HSF1 activator | Hep lipid conf | AML12 tox img | AML12 tox conf
COc1ccc(Cl)cc1NC(=O)CN1C(=O)NC2(CCCC2)C1=O | -9 | -1 | 0 | 88* | 4 | 91* | 0.56 | 15
CCN1CCN(c2cc(C(C)C)nc3c(-c4ccccc4)c(C)nn23)CC1 | -57 | 1 | -1 | 55* | 18 | 50 | -0.31 | nt
COc1ccc(-c2csc(NC(=O)c3ccccc3F)c2C(=O)O)cc1 | 4 | -5 | 5 | 22 | 25 | nt | nt | nt
CCN(CC(=O)Nc1ccccc1C(F)(F)F)C(=O)c1cc(-c2cccs2)nn1-c1ccccc1 | -12 | 3 | 25 | 65* | 25 | 103* | -0.44 | 14
N/C(=N\OC(=O)COc1ccc(Cl)cc1Br)c1cccnc1 | -19 | 2 | 39 | -2 | 42 | nt | nt | nt
Cc1cc(OCC(=O)NC2CC2)c2c(C)cc(=O)oc2c1 | -1 | -3 | 1 | 61* | -3 | -12 | -0.82 | nt
Cc1onc(-c2ccccc2Cl)c1C(=O)N1CCN(S(=O)(=O)c2ccc(F)c(F)c2)CC1 | 12 | 4 | 4 | -11 | 17 | nt | nt | nt
CCOC(=O)c1c(C)[nH]c(N=Nc2ccccc2Cl)c1C | 1 | -2 | 23 | 65* | 50 | 105* | 0.39 | 5
CC(C)(C)c1cc(Br)c(O)c(N=Nc2ccc(S(=O)(=O)N3CCOCC3)cc2)c1 | 4 | 1 | -1 | 56* | 10 | 102* | -0.35 | 18
Cn1c(=O)c(=O)n(C)c2cc(N3CCOCC3)c(NS(=O)(=O)c3ccc(F)c(Cl)c3)cc21 | -3 | -4 | 0 | -24 | 9 | nt | nt | nt
O=[N+]([O-])c1c(NCCCO)cc(Sc2ccc(Cl)cc2)c2nonc12 | 2 | -3 | 164 | 8 | ? | nt | nt | nt
